Counter-ions that a name gives are not always drawn.
System: Adr-induced arrhythmias
Assay: Adr-induced arrhythmia in rats, electrocardiography
Format: in vivo, rat
Settings: prophylactic administration, rats with Adr-induced arrhythmia; Fig. 5
Procedure, shortened: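 Rats (8 per group) got test compound intragastrically once daily for 14 days (5.19, 10.39 or 20.77 g/kg/d), metoprolol tartrate […], or saline 5 mL/kg/d. 30 min after the last dose, rats were anaesthetised i.p. with 0.6 % nembutal (30 mg/kg) and lead II ECG recorded at 50 mm/s. Adrenaline was given by tail vein as cumulative boluses (8, 16, 32, 64, 128) at 10-min intervals or until death. Read-outs were QRS duration and QTc = QT/√RR, as mean ± s.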

Compound	QRS interval	QTc interval
COCCc1ccc(OCC(O)CNC(C)C)cc1 (centres unmarked) [Meto, metoprolol tartrate]	no significant effect	shortened

System: not given
Assay: not given
Format: in vivo
Settings: rat, plasma, po, 10.39 g/kg/day

Compound	AUC(0-inf) [ng·h/mL]	AUC(0-t) [ng·h/mL]	Cmax [ng/mL]	MRT inf [h]	MRT last [h]	half-life [h]
COc1ccc2cc3[n+](cc2c1OC)CCc1cc2c(cc1-3)OCO2 [berberine]	162 ± 12.8	91.1 ± 52.9	30.9 ± 28.6	14.7 ± 7.88	4.26 ± 0.61	11.9 ± 5
O=C(O)/C=C/c1ccccc1 [cinnamic acid]	7693 ± 68.4	2010 ± 73.3	800 ± 142	2.48 ± 2.81	2.64 ± 1.31	4.78 ± 1.67
COc1cc2c(cc1OC)[C@@H]1Cc3ccc(OC)c(OC)c3CN1CC2 [tetrahydropalmatine]	881 ± 47.2	849 ± 54.3	421 ± 97.7	3.66 ± 0.54	2.91 ± 0.54	3.26 ± 1.13
O=c1c(-c2ccc(O)cc2)coc2c([C@@H]3O[C@H](CO)[C@@H](O)[C@H](O)[C@H]3O)c(O)ccc12 [puerarin]	615 ± 87.4	603 ± 69.4	145 ± 17	4.76 ± 1.55	4.19 ± 0.83	7.06 ± 4.39
O=C1C[C@@H](c2ccc(O[C@@H]3O[C@H](CO)[C@@H](O)[C@H](O)[C@H]3O)cc2)Oc2cc(O)ccc21 [liquiritin]	747 ± 83.6	708 ± 49.2	142 ± 8.69	10.7 ± 5.65	6.75 ± 0.84	7.14 ± 2.06
COc1ccc(-c2cc(=O)c3c(OC)c(OC)c(OC)c(OC)c3o2)cc1OC [nobiletin]	9921 ± 87.6	9892 ± 40.7	2869 ± 22.6	3.28 ± 0.19	3.24 ± 0.11	6.32 ± 0.89
C[n+]1cccc(C(=O)[O-])c1 [trigonelline]	3890 ± 60.4	3860 ± 46.4	1170 ± 39.8	4.53 ± 0.33	4.18 ± 0.19	2.58 ± 0.24
